Where two headings read alike, the source gives them in different places.
Legend:
[1] = test system: GLA; details: cited from earlier work
[2] = target: T1, α-Galactosidase A from green coffee beans (Coffea arabica, UniProt Q42656); test: GLA enzyme assay with 4MU-α-Gala, purified enzyme from green coffee beans; assay type: biochemical; details: for selectivity for GLA over GC (words): GLA vs GC; for inhibitory activity against GLA in qHTS and confirmation: bioactive 6,160 compound set; for IC50: read-out: IC50 for GLA, coffee bean GLA 1 nM, 40 μM 4MU-α-Gala, pH 5.9
T1 sequence (Q42656 16-378): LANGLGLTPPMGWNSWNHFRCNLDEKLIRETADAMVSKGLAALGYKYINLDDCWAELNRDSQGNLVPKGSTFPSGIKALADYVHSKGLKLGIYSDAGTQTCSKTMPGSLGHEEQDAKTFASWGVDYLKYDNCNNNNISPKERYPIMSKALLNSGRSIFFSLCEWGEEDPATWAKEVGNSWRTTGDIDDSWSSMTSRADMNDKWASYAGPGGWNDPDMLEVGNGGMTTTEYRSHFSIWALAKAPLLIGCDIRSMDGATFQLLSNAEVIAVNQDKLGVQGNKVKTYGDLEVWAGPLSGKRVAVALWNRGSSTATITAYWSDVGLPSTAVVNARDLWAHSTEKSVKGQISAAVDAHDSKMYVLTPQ

[3] = target: T2, human recombinant glucocerebrosidase (GC) (Homo sapiens, UniProt P04062, R534H); test: glucocerebrosidase; assay type: biochemical
T2 sequence (P04062 40-536 R534H): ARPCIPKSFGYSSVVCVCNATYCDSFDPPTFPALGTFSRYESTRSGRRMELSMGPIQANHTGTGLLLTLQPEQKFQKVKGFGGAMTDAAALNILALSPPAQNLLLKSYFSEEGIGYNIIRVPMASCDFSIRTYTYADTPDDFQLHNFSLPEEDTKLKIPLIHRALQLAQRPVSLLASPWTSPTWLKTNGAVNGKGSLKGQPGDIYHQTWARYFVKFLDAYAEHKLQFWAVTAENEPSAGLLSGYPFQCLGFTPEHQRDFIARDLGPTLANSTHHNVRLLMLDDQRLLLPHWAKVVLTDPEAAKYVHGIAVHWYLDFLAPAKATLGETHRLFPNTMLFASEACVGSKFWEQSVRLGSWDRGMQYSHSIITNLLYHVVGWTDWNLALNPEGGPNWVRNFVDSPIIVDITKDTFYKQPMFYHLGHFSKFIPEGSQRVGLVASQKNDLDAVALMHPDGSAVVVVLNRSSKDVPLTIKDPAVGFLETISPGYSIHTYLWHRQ
Procedure, shortened: (§1)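 Enzyme (2 μl), then 23 nl test compound in DMSO, then 1 μl 4MU substrate; 30 min at 21 °C, NaOH/glycine stop (pH 11.6), fluorescence at ex 365/em 440 nm. Enzymes stored in 30% glycerol at -80°C. GC: clinical imiglucerase, 1.9 nM, 800 μM 4MU-β-Glc, citrate/phosphate pH 5.9. GAA: 8 nM, 160 μM 4MU-α-glc, same buffer titrated to pH 5.0.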

[4] = test system: rice α-glucosidase (GAA); test: α-glucosidase; assay type: biochemical; details: enzyme 8 nM, substrate 160 μM
Procedure, shortened: as §1

[5] = target: T1, α-Galactosidase A from green coffee beans; test: GLA enzyme kinetics assay; assay type: biochemical
[6] = target: T3, human recombinant GLA (Homo sapiens, UniProt P06280); test: qHTS with human recombinant GLA; assay type: biochemical; details: human recombinant GLA screen
T3 sequence (P06280 32-429): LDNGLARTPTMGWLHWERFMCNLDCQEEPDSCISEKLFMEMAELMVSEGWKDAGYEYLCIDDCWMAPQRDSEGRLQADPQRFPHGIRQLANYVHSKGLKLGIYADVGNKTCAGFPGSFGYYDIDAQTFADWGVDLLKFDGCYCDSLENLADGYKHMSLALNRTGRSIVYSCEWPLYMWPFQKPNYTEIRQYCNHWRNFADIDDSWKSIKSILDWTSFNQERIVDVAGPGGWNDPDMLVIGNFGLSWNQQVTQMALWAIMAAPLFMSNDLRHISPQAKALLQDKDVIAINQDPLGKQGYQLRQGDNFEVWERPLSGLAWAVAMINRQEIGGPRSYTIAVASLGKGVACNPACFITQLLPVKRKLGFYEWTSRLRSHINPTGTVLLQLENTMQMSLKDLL

[7] = target: T4, GLA in human spleen homogenate (Homo sapiens, UniProt P06280); test: qHTS with GLA in human spleen homogenate; assay type: biochemical; details: human spleen homogenate screen
T4 sequence (P06280 32-429): T3 sequence (P06280 32-429)

[8] = read-out: IC50 for GC, enzyme 1.9 nM, substrate 800 μM

In the case of OC[C@H]1NC[C@H](O)[C@@H](O)[C@H]1O [DGJ, 1-deoxygalactonojirimycin], the IC50 ([1]; read-out: reported IC50 value) is given as 3 nM.

With O=C([O-])c1ccccc1-c1c2cc(Br)c(=O)cc-2oc2[c]([Hg+])c([O-])c(Br)cc12.[Na+].[Na+].[OH-] [merbromin] the “selectivity for GLA over GC (words)” value [2] was “not selective for GLA”, the “selectivity for GLA over GC (words)” value ([2]; listed as Merbromin) was “more potent against GC than GLA” and the “inhibitory activity against GLA in qHTS and confirmation” value (shortened to “inhibitory activity against GLA”) [2] was “relatively high inhibitory activity”. The IC50 [2] was 1380 nM, the IC50 [3, 8] was 630 nM and the “inhibition of GAA” value [4] was “slightly inhibited GAA”.

Cc1cc(=O)oc2cc(O[C@H]3O[C@H](CO)[C@H](O)[C@H](O)[C@H]3O)ccc12 [4MU-α-Gala, 4-methylumbelliferyl-α-D-galactopyranoside] showed a Km ([5]; pH 4.5) of 102 µM, a Vmax ([5]; pH 4.5) of 2.76 pmol/min and a Km ([5]; pH 5.9, 1 nM enzyme) of 144 µM. For the same molecule, the Vmax ([5]; pH 5.9, 1 nM enzyme) was 5.74 pmol/min and the Km ([1]; same substrate, pH 6.5) was 239 µM.

With C[C@H](CCC(=O)NCCS(=O)(=O)O)[C@H]1CC[C@H]2[C@@H]3[C@H](O)C[C@@H]4C[C@H](O)CC[C@]4(C)[C@H]3C[C@H](O)[C@]12C [sodium taurocholate] the “effect on GLA activity” value ([2]; titration 0.15 to 40 mM) was “decreased the GLA activity”.

For CC(=O)[O][Hg][c]1ccccc1 [phenylmercuric acetate], the “selectivity for GLA over GC (words)” value [2] was “not selective for GLA”, the “selectivity for GLA over GC (words)” value ([2]; listed as Phenylmercuric acetate) was “significantly more potent against GC than GLA” and the “inhibitory activity against GLA” value [2] was “relatively high inhibitory activity”. The IC50 [2] was 7420 nM, the IC50 [3, 8] was 82 nM and the “inhibition of GAA” value [4] was “did not inhibit GAA”.

For Cc1c(OCC(F)(F)F)ccnc1C[S+]([O-])c1nc2ccccc2[nH]1 (stereo not drawn) [lansoprazole], the “selectivity for GLA over GC (words)” value [2] was “showed selectivity for GLA over GC”, the “inhibitory activity against GLA” value [2] was “relatively high inhibitory activity” and the IC50 [3] was 122000 nM. The “inhibition of GAA” value [4] was “did not inhibit GAA”, the “activity with the human enzyme” value [6] was “not active” and the “activity with the human enzyme” value [7] was “not active”. For the same molecule, the Ki [5] was 5500 nM and the type of inhibition ([5]; Lineweaver-burk plot) was “mixed type of inhibition”.
